Assay results reported in ChEMBL document CHEMBL1156783, “Synthesis, biological evaluation, X-ray structure, and pharmacokinetics of aminopyrimidine c-jun-N-terminal kinase (JNK) inhibitors” (J Med Chem, 2010).
Calls of active or inactive are those of the source. No cut-off for these calls is given here.

Columns and labels:
[1] = Inhibition of p38 kinase by time resolved fluorescence assay
How it was run: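 Commercial recombinant p38 in a homogeneous time-resolved fluorescence biochemical assay run per an earlier protocol. IC50 is the average of three or more experiments.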

[2] = molecular target: Mitogen-activated protein kinase 8 (Homo sapiens, UniProt P45983); assay: Inhibition of JNK1 by time resolved fluorescence assay
Chain of Mitogen-activated protein kinase 8 (P45983 whole entry): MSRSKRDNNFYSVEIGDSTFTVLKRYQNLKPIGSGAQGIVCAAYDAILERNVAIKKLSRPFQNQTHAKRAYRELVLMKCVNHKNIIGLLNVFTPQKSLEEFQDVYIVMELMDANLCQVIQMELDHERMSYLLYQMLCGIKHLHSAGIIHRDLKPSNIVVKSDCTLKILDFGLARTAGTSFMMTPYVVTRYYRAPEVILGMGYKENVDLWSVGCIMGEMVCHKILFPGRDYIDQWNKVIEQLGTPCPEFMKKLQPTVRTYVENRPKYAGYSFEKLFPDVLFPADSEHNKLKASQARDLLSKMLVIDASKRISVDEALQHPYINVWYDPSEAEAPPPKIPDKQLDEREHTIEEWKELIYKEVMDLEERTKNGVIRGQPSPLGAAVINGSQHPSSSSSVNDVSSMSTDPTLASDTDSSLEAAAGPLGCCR

[3] = molecular target: CYP2C9 (Homo sapiens, UniProt P11712); assay: Inhibition of human CYP2C9 at 10 uM after 15 mins; type: ADME
Chain of CYP2C9 (P11712 whole entry): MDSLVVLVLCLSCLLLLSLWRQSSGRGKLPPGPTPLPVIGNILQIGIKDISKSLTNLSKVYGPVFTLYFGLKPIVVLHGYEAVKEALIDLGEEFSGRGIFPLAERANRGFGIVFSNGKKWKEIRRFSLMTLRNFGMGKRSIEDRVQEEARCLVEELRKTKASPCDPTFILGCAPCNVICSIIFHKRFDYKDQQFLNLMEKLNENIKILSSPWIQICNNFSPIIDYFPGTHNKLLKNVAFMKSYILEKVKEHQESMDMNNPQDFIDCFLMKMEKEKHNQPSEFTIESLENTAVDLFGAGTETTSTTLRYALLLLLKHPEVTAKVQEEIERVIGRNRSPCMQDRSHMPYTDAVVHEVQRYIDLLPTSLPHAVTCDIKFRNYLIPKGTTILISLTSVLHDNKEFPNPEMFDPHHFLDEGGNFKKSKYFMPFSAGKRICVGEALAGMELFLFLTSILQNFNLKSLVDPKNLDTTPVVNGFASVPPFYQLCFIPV

[4] = molecular target: CYP2D6 (Homo sapiens, UniProt P10635); assay: Inhibition of human CYP2D6 at 10 uM after 15 mins; type: ADME
Chain of CYP2D6 (P10635 whole entry): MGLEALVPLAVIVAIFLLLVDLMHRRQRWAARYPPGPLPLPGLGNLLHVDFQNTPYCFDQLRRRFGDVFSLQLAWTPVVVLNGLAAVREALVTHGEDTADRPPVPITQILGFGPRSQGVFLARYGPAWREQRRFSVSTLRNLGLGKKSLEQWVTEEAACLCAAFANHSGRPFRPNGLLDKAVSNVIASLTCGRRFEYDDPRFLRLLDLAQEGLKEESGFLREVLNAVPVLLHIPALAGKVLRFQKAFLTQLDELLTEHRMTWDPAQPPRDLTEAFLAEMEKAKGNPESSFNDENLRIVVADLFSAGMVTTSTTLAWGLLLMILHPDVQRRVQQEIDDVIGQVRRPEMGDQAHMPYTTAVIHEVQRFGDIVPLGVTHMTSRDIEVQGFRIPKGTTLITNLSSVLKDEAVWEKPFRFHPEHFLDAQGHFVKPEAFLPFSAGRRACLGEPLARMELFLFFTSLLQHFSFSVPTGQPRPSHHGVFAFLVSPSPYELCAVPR

[5] = molecular target: CYP3A4 (Homo sapiens, UniProt P08684); assay: Inhibition of human CYP3A4 at 10 uM after 15 mins; type: ADME
Chain of CYP3A4 (P08684 whole entry): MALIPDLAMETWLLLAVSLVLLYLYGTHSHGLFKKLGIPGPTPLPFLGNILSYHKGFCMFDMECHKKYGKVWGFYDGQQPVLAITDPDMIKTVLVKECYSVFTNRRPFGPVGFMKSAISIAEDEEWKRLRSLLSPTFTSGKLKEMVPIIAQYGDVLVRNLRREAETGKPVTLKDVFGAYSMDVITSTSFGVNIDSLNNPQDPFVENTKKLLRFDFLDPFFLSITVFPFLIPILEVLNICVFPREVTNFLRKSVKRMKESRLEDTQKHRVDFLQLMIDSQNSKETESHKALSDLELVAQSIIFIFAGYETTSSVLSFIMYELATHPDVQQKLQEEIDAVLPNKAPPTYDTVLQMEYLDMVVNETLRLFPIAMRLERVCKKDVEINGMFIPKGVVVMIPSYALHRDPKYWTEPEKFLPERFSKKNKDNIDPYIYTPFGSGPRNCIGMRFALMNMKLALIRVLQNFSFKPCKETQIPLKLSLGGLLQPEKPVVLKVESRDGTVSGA

[6] = molecular target: T1, CYP1A2 (Homo sapiens, UniProt P05177); assay: Inhibition of human CYP1A2 at 10 uM after 15 mins; type: ADME
T1 sequence (P05177 whole entry): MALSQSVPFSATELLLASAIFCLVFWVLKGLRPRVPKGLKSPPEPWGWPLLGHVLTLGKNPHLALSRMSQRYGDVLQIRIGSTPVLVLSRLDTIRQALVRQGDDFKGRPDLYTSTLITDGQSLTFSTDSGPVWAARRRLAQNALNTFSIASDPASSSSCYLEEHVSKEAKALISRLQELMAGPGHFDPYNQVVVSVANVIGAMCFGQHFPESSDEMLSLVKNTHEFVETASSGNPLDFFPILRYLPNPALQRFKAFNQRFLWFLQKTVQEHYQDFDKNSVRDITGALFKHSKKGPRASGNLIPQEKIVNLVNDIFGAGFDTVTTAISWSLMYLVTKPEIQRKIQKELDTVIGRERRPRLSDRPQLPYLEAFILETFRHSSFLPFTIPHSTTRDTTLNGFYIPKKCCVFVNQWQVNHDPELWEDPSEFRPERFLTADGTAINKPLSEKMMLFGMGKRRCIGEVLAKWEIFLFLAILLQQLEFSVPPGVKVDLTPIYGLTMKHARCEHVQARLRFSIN

[7] = Metabolic stability in mouse liver microsomes at 1 uM by LC-MS/MS analysis; type: ADME, Microsome
[8] = system: Liver microsomes; assay: Metabolic stability in rat liver microsomes at 1 uM by LC-MS/MS analysis; type: ADME, Microsome
[9] = system: Liver microsomes; assay: Metabolic stability in human liver microsomes at 1 uM by LC-MS/MS analysis; type: ADME, Microsome
[10] = system: Plasma; assay: Protein binding in mouse plasma; type: ADME, cell-free
[11] = system: Plasma; assay: Protein binding in rat plasma; type: ADME, cell-free
[12] = system: Plasma; assay: Protein binding in dog plasma; type: ADME, cell-free, Canis lupus familiaris
[13] = system: Plasma; assay: Protein binding in monkey plasma; type: ADME, cell-free, Macaca mulatta; settings: rhesus monkey
[14] = system: Plasma; assay: Protein binding in human plasma; type: ADME, cell-free
[15] = Plasma clearance in Sprague-Dawley rat at 1 mg/kg, iv and 2 mg/kg, po; type: ADME, organism-based
How it was run: (§1)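 Sprague-Dawley rats (n = 3) given 1 mg/kg i.v. and 2 mg/kg oral gavage. Blood was drawn into EDTA at 5, 15, 30 min and 1, 2, 4, 6, 8 h. Plasma proteins were precipitated with acetonitrile and drug was measured by LC-MS/MS. Cmax, AUC, t1/2, CL, Vd and oral bioavailability came from noncompartmental analysis.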

[16] = Half life in Sprague-Dawley rat at 1 mg/kg, iv and 2 mg/kg, po; type: ADME, organism-based; settings: in vivo; how it was run: as §1
[17] = Volume of distribution in Sprague-Dawley rat at 1 mg/kg, iv and 2 mg/kg, po; type: ADME, organism-based; settings: in vivo; how it was run: as §1
[18] = AUC in Sprague-Dawley rat at 2 mg/kg, po; type: ADME, organism-based; set-up: dose 2 mg/kg, route oral; settings: plasma
[19] = Cmax in Sprague-Dawley rat at 2 mg/kg, po; type: ADME, organism-based; set-up: dose 2 mg/kg, route oral; settings: in vivo
[20] = system: Rattus norvegicus; assay: Oral bioavailability in Sprague-Dawley rat at 2 mg/kg; type: ADME, organism-based; settings: in vivo; how it was run: as §1
[21] = molecular target: Mitogen-activated protein kinase 10 (Homo sapiens, UniProt P53779); assay: Inhibition of JNK3 by time resolved fluorescence assay
Chain of Mitogen-activated protein kinase 10 (P53779 whole entry): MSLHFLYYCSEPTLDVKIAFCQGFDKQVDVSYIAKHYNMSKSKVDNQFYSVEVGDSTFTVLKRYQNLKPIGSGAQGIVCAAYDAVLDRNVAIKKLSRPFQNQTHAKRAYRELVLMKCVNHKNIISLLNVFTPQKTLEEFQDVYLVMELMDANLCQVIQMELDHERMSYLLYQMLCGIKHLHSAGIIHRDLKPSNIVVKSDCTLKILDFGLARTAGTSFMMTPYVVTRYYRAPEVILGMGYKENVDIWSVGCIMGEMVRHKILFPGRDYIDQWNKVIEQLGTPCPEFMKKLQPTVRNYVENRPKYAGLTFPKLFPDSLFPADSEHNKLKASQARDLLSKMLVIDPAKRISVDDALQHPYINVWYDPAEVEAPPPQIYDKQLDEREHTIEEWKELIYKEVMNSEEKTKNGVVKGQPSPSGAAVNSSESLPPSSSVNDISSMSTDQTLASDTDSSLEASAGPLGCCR

[22] = Inhibition of c-jun phosphorylation in rat INS-1 cells; type: cell-based; settings: INS1
[23] = Selectivity ratio of IC50 for JNK1 over IC50 for p38 kinase
[24] = Selectivity ratio of IC50 for JNK3 over IC50 for p38 kinase
[25] = system: Jurkat; assay: Inhibition of IL-2 release in human Jurkat cells at 10 uM; type: functional
[26] = Inhibition of streptozotocin-induced H2O2 production in rat INS1(823/13) cells treated 30 mins before streptozotocin challenge measured after 4 hrs; type: functional, cell-based
How it was run: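 Rat insulinoma INS1 823/13 cells in RPMI 1640 with 10% FBS were plated and left overnight at 37 °C. Compound in DMSO was added 30 min before 4 mM STZ and kept through 4 h of STZ at 37 °C. Cells were loaded with 5 μM CM-H2DCFDA for 1 h, and fluorescence was read at 495/525 nm. Signal was normalized to STZ alone. A 12-point curve was fitted by four-parameter regression over four biological replicates run in duplicate.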

[27] = molecular target: Dual specificity mitogen-activated protein kinase kinase 7 (Homo sapiens) (UniProt O14733); assay: Inhibition of MKK7 at 3 uM
[28] = molecular target: Dual specificity mitogen-activated protein kinase kinase 4 (Homo sapiens) (UniProt P45985); assay: Inhibition of MKK4 at 3 uM
[29] = molecular target: Mitogen-activated protein kinase kinase kinase 9 (Homo sapiens) (UniProt P80192); assay: Inhibition of MLK1 at 3 uM
Chain of Mitogen-activated protein kinase kinase kinase 9 (Homo sapiens) (P80192 whole entry, looked up): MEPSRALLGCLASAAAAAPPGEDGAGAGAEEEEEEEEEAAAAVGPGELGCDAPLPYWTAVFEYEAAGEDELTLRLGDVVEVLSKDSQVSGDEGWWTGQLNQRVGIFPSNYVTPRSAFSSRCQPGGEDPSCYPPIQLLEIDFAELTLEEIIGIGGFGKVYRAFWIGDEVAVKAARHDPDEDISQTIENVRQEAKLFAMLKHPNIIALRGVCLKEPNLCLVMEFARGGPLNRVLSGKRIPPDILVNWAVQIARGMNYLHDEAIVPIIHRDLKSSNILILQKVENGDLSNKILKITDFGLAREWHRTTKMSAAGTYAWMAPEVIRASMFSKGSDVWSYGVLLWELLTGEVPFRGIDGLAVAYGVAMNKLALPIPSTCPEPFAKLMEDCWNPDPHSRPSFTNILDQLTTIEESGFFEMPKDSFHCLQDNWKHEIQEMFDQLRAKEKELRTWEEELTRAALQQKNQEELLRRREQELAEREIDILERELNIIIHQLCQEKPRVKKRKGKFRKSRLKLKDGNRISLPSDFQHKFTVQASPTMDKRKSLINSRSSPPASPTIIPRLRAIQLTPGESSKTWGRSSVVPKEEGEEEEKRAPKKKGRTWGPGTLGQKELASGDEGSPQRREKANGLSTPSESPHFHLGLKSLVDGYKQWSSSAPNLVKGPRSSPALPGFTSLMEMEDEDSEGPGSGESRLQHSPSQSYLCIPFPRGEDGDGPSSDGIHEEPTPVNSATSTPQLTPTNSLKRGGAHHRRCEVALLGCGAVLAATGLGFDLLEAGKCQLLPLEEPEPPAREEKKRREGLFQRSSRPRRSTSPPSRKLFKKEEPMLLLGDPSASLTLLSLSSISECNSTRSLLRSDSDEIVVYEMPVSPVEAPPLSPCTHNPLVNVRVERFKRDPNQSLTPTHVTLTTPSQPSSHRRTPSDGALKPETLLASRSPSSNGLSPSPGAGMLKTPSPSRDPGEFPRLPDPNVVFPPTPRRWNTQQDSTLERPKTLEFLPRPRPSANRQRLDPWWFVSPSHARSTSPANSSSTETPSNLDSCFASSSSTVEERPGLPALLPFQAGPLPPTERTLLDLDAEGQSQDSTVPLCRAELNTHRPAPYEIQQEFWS
How it was run: (§2)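 Counterscreen in a biochemical panel of 400 kinases. Each kinase was tested at a single inhibitor level of 3 μM, and percent inhibition was recorded.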

[30] = molecular target: Mitogen-activated protein kinase kinase kinase 10 (Homo sapiens) (UniProt Q02779); assay: Inhibition of MLK2 at 3 uM; how it was run: as §2
[31] = molecular target: Mitogen-activated protein kinase kinase kinase 11 (Homo sapiens) (UniProt Q16584); assay: Inhibition of MLK3 at 3 uM; how it was run: as §2
[32] = molecular target: Mitogen-activated protein kinase kinase kinase 1 (Homo sapiens) (UniProt Q13233); assay: Inhibition of MAPK3K1 at 3 uM; how it was run: as §2
[33] = molecular target: Mitogen-activated protein kinase kinase kinase 2 (Homo sapiens) (UniProt Q9Y2U5); assay: Inhibition of MAPK3K2 at 3 uM; how it was run: as §2
Chain of Mitogen-activated protein kinase kinase kinase 2 (Homo sapiens) (Q9Y2U5 whole entry): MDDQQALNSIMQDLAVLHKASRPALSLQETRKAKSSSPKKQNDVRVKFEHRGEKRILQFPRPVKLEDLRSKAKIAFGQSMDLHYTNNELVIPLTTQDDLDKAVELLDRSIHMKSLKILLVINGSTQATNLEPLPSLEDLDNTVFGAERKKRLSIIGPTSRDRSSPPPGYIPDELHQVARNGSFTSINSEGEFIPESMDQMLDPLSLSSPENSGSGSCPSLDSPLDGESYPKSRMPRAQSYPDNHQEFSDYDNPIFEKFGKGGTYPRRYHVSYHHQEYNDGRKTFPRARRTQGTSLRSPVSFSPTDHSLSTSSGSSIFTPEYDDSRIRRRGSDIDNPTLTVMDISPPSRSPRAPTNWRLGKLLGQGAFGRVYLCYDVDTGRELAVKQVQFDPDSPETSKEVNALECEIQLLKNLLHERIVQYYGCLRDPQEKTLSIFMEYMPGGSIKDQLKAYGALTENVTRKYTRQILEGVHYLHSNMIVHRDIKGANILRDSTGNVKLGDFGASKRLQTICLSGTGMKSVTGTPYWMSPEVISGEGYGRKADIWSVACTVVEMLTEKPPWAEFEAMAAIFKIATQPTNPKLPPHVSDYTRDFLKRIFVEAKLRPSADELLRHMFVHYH

[34] = molecular target: Mitogen-activated protein kinase kinase kinase 3 (Homo sapiens) (UniProt Q99759); assay: Inhibition of MAPK3K3 at 3 uM; how it was run: as §2
Chain of Mitogen-activated protein kinase kinase kinase 3 (Homo sapiens) (Q99759 whole entry): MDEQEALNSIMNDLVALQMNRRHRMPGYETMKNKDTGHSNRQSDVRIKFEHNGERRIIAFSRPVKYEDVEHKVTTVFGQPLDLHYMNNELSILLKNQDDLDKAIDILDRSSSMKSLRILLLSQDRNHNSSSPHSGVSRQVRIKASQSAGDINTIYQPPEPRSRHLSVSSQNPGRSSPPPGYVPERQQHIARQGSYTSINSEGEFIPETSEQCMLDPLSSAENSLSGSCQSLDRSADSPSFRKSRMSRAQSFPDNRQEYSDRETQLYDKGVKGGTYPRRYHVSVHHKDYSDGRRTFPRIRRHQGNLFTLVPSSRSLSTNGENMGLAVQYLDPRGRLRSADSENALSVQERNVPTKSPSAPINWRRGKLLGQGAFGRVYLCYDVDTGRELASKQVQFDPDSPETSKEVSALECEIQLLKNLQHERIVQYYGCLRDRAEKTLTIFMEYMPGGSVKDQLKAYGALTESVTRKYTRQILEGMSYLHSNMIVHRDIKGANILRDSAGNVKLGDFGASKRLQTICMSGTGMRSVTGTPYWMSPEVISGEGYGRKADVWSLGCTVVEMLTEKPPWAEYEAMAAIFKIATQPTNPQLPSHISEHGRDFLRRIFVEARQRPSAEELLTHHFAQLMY

[35] = molecular target: Mitogen-activated protein kinase kinase kinase 4 (Homo sapiens) (UniProt Q9Y6R4); assay: Inhibition of MAPK3K4 at 3 uM; how it was run: as §2
[36] = molecular target: Mitogen-activated protein kinase kinase kinase 5 (Homo sapiens) (UniProt Q99683); assay: Inhibition of ASK1 at 3 uM

SMILES | IC50 [1] | IC50 [2] | inhibition at 0.25 h, 10 µM [3] | inhibition at 0.25 h, 10 µM [4] | inhibition at 0.25 h, 10 µM [5] | inhibition at 0.25 h, 10 µM [6] | Stability [7] | Stability [8] | Stability [9] | clearance [15] | half-life [16] | Vd [17] | AUC [18] | Cmax [19] | F [20] | IC50 [21] | IC50 [22] | other results
NC(=O)c1ccc(Nc2nccc(-c3ccccc3)n2)cc1 | > 20000 nM | – | – | – | – | – | – | – | – | – | – | – | – | – | – | – | – | –
c1cncc(-c2ncn(-c3ccc(Nc4nccc(-c5cccc(N6CCOCC6)c5)n4)cc3)n2)c1 | > 20000 nM | 97 nM | – | – | – | – | – | – | – | – | – | – | – | – | – | – | – | –
Fc1cc(-c2ccnc(Nc3ccc(-n4cnc(N5CCOCC5)n4)cc3)n2)cc(N2CCOCC2)c1 | – | 99 nM | 75% | 4% | 89% | 70% | 21 min | 41 min | 26 min | 20 mL/min/kg | 2.4 h | 2.5 L/kg | 1.4 µM·h | 300 nM | 45% | – | – | PPB [10]: 92%; PPB [11]: 98%; PPB [12]: 96%; PPB [13]: 96%; PPB [14]: 92%
N#Cc1cc(-c2ccnc(Nc3ccc(-n4cnc(-c5ccccn5)n4)cc3)n2)cc(N2CCOCC2)c1 | > 20000 nM | 39 nM | -2% | -4% | 33% | 15% | 51 min | 47 min | 29 min | 3 mL/min/kg | 3 h | 0.6 L/kg | 5.9 µM·h | 500 nM | 27% | 79 nM | – | –
CS(=O)(=O)Nc1ccc(-c2ccnc(Nc3ccc(-n4ccnn4)cc3)n2)cc1 | > 20000 nM | 16 nM | – | – | – | – | – | – | – | – | – | – | – | – | – | 4 nM | 210 nM | –
Cn1nnc(-c2ccc(Nc3nccc(-c4cc(C#N)cc(N5CCOCC5)c4)n3)cc2)n1 | > 20000 nM | 45 nM | 7% | 10% | 15% | -1% | 26 min | 11 min | 17 min | 44 mL/min/kg | 1.9 h | 3.3 L/kg | 0.24 µM·h | 70 nM | 14% | 140 nM | – | –
Cc1ncn(-c2ccc(Nc3nccc(-c4cc(C#N)cc(N5CCOCC5)c4)n3)cc2)n1 | > 20000 nM | 54 nM | – | – | – | – | – | – | – | – | – | – | – | – | – | 79 nM | 89 nM | Ratio IC50 [23]: > 135; Ratio IC50 [24]: > 135
CS(=O)(=O)Nc1ccc(-c2ccnc(Nc3ccc(S(N)(=O)=O)cc3)n2)cc1 | > 20000 nM | – | – | – | – | – | – | – | – | – | – | – | – | – | – | – | – | –
c1cc(-c2ccnc(Nc3ccc(-n4ccnn4)cc3)n2)cc(N2CCOCC2)c1 | > 20000 nM | 123 nM | – | – | – | – | – | – | – | – | – | – | – | – | – | 365 nM | – | –
N#C/C(=C1/Nc2ccccc2S1)c1ccnc(NCCc2cccnc2)n1 | – | – | – | – | – | – | – | – | – | – | – | – | – | – | – | – | – | inhibition at 10 µM [25]: 90%
Cc1ncn(-c2ccc(Nc3nccc(-c4cccc(N5CCOCC5)c4)n3)cc2)n1 | > 20000 nM | 113 nM | 43% | 4% | 48% | 39% | 5 min | 17 min | 18 min | 10 mL/min/kg | 0.8 h | 0.4 L/kg | 2 µM·h | 950 nM | 25% | 390 nM | 281 nM | –
CN1CCN(c2ncn(-c3ccc(Nc4nccc(-c5cc(F)cc(N6CCOCC6)c5)n4)cc3)n2)CC1 | > 20000 nM | 102 nM | – | – | – | – | – | – | – | – | – | – | – | – | – | 133 nM | 260 nM | –
Fc1cc(-c2cc[nH]/c(=N/c3ccc(-n4cnc(N5CCOCC5)n4)cc3)n2)cc(N2CCOCC2)c1 | > 20000 nM | – | – | – | – | – | – | – | – | – | – | – | – | – | – | – | 54 nM | IC50 [26]: 0.81 nM; Activity [27]: inactive; Activity [28]: inactive; Activity [29]: inactive; Activity [30]: inactive; Activity [31]: inactive; Activity [32]: inactive; Activity [33]: inactive; Activity [34]: inactive; Activity [35]: inactive; Activity [36]: inactive
